# Assay outcomes deposited in PubChem BioAssay by The Scripps Research Institute Molecular Screening Center.
# A selection: hits, their analogues and other compounds. The true share with any hit is near 2.9%.
# CHO-K1 Ca antag: nonselective inhibitor or artifact in parental CHO-K1 cells; ATP-induced calcium, Fluo-8 fluorescence; 360,000 tested, 0.6% active; AID 602250; inhibition, % at 3 µM;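 active = inhibition above a per-plate cutoff, the plate's mean sample inhibition plus 3 SD, cut at about 24% in these data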;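 note: 0% = DMSO plus EC80 ATP and 100% = DMSO alone without ATP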
# CHO parental Ca: ATP-evoked calcium signal inhibitors, parental CHO, primary screen, counter-screen for OX1R antagonist project, cell-based, fluorescence, Fluo-8 calcium dye. parental CHO-K1, ATP-induced calcium, Fluo-8 fluorescence. inhibition, % at 5.6 µM. 330,000 tested, 0.63% active;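 active = inhibition above that plate's mean sample inhibition plus 3 SD, cut at about 26% in these data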;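 note: 0% = ATP-challenged DMSO wells and 100% = DMSO wells without ATP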
#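 Measured by: calcium-sensitive Fluo-8 fluorescence / Test system: CHO parental line / Controls: ATP-challenged DMSO wells low, unchallenged DMSO wells high / Measure: % inhibition / Compound: single nominal dose of 5.6 µM per compound / Replicates: single well per compound, no replicates / Reagent: ATP as calcium-mobilizing challenge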
# OX1R antag-1: antagonists of human orexin 1 receptor (OX1R); 330,000 tested, 1.8% active; OX1R-expressing cells, FRET antagonist read-out; inhibition, % at 6.6 µM; in the data active = inhibition mostly above about 38%, no sharp cut-off; inactive = mostly below about 40%;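 note: 0% = agonist challenge alone and 100% = reference antagonist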
# Target sequence (O43613 whole entry, looked up): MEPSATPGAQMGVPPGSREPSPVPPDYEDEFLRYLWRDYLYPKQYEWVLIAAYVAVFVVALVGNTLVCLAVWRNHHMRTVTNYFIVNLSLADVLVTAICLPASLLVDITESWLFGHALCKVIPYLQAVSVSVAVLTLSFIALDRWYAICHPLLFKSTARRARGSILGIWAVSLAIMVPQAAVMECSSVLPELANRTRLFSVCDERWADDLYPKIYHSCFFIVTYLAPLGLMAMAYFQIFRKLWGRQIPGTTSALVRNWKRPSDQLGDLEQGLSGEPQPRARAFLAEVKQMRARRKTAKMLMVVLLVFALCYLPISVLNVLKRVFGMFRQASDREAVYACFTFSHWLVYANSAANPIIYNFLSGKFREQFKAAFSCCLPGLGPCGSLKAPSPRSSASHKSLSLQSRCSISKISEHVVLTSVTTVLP
# OX1R antag-2: OX1R (HCRTR1) antagonists, primary screen, fluorescence, CHO/OX1R cells, Fluo-8 calcium, orexin A; Orexin/Hypocretin receptor type 1 (Homo sapiens), O43613; Fluo-8 calcium fluorescence; inhibition, % at 5 µM; 330,000 tested, 0.43% active;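 active = inhibition above its plate's threshold, mean inhibition of all tested compounds on the plate plus 3 SD, cut at about 37% in these data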;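 note: 0% = orexin A challenge wells and 100% = SB-334867-A antagonist wells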
# CHO-K1 Ca ag: counter-screen for M1 agonists: effect in parental CHO-K1 cells; Fluo-8 calcium fluorescence; scaled to maximal ATP response, vehicle zero; activation, % at 3 µM; 360,000 tested, 0.48% active; in the data active = activation above about 15%;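 note: untransfected CHO-K1 host cells lacking M1 receptor as counterscreen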
# CHO-K1 Ca PAM: nonselective calcium activators in parental CHO-K1 cells, primary screen, counter-screen for M1 PAM project, cell-based, Fluo-8 calcium fluorescence, full deck, 1536-well | ATP EC20; 0% at ATP EC20, 100% at ATP max | activation, % at 3 µM | 360,000 tested, 0.02% active;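 active = activation above the run cutoff, the mean activation of all test compounds plus 3 SD, cut at about 40% in these data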;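 note: peak over basal fluorescence ratio in a 140 s read after ATP addition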
# OX1R Ca confirm: OX1R (HCRTR1) antagonists, confirmation, fluorescence, CHO/OX1R cells, Fluo-8 calcium, orexin A; shares compounds with OX1R antag-2; inhibition, % at 5 µM; orexin A calcium Fluo-8 fluorescence; AID 492963, 2010; 1,100 tested, 38% active; in the data active = inhibition above about 29%;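 note: 0% = agonist challenge alone and 100% = reference antagonist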
# CHO Ca triplic: ATP-evoked calcium inhibition in parental CHO, counter-screen for OX1R antagonist project, cell-based, fluorescence, CHO-K1, triplicate; 1,100 tested, 9.3% active; ATP-induced calcium, Fluo-8 fluorescence; inhibition, % at 5.6 µM; shares compounds with OX1R antag-2;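 active = inhibition above a per-plate limit, the mean inhibition of that plate's test compounds plus 3 SD, cut at about 25% in these data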;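 note: 0% = ATP challenge with DMSO and 100% = DMSO without ATP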
# The depositor's hits bear a star; x = no result given.
SMILES,CHO-K1 Ca antag,CHO parental Ca,OX1R antag-1,OX1R antag-2,CHO-K1 Ca ag,CHO-K1 Ca PAM,OX1R Ca confirm,CHO Ca triplic
NS(=O)(=O)c1cccc(NC(=O)Nc2ccc(Cl)cc2)c1,6.5,27.3,31.7,29.9,11.2,-3.6,22.8,19.8
COc1ccccc1OCCCCCc1c(C)n[nH]c1C,-5.8,8.5,18.6,43.0,11.1,12.6,8.7,1.4
CN(Cc1ccccc1)C(=O)COC(=O)c1cc(NS(=O)(=O)c2cccs2)ccc1O,2.1,17.7,57.8,43.6*,13.3,-3.1,30.9*,25.8*
CCOC(=O)[C@@H]1[C@H]2COc3ccccc3[C@@H]2N2C(=O)N(c3ccc(C(F)(F)F)cc3)C(=O)[C@@]12C,-8.7,-16.7,3.5,-19.1,-0.2,1.9,x,x
CCCCCc1ccc(OCCCC[n+]2ccc(C)cc2)c(CCCCC)c1,-2.7,21.3,13.6,40.3*,0.3,5.3,16.4,11.2
CCCCOC(=O)c1ccc(NC(=O)c2cc(Cl)ccc2OC)cc1,-10.9,-19.1,33.5,37.1,0.2,19.0,29.2*,-15.0
Cc1ccc(C)c(NC(=O)CN(C)C(=O)c2nn(C)c(=O)c3ccccc23)c1,-16.1,-19.0,9.1,-10.8,2.7,15.3,x,x
Cc1cc(C)c(S(C)(=O)=O)c(NN)n1,12.6,5.5,10.5,-8.7,-0.1,-15.6,x,x
Cc1nn(C)c(C(=O)Nc2ccc3c(c2)OCO3)c1[N+](=O)[O-],6.8,x,x,x,-0.1,-18.7,x,x
Cc1nn(CC(=O)NC2CCC(C)CC2)c(C)c1[N+](=O)[O-] (stereo not drawn),0.6,-5.2,2.7,-8.5,-0.4,-7.3,x,x
CCc1ccc(OCC(=O)Nc2ccc(S(=O)(=O)Nc3ccccn3)cc2)cc1,-0.8,6.2,2.0,-13.8,9.7,28.4,x,x
CC(=O)c1ccc(NC(=O)C(Cc2ccccc2)n2cccc2)cc1 (stereo not drawn),-3.9,-1.7,-1.3,8.2,-0.3,3.0,x,x
C=CCn1c(O)c(N=NC(=O)CNC(=O)c2cccs2)c2ccccc21,6.0,-11.4,40.0,-12.6,4.9,7.5,x,x
O=C(O)CCCC(=O)Nc1ccn(-c2ccccc2)n1,-1.0,7.0,1.3,-8.7,0.2,13.5,x,x
CC(C)c1ccc(CNc2cc(N3CCCC3)ccc2[N+](=O)[O-])cc1,-28.2,7.7,8.2,53.0*,1.1,33.5,-6.7,39.2*
CCN(C(=O)CCN1C(=O)S/C(=C\c2ccccc2)C1=O)C1CCS(=O)(=O)C1 (stereo not drawn),-1.4,-5.1,33.9,5.3,5.8,1.8,x,x
COc1ccc(C(=O)COC(=O)/C=C/c2ccc(S(=O)(=O)Nc3cccc(S(N)(=O)=O)c3)cc2)cc1,-1.9,9.7,9.2,11.1,1.1,13.9,x,x
O=c1oc2ccccc2c(Nc2ccccc2)c1CN1CCCCC1,-4.9,-24.2,8.2,-22.5,0.6,6.5,x,x
CCN1C(=O)/C(=C/C=C2/Sc3ccccc3N2CCO)SC1=S,-9.2,2.5,43.5,21.6,3.8,12.4,20.5,25.0*
CC(=O)Oc1cccc(NC(=O)c2cccc(C(=O)Nc3cccc(OC(C)=O)c3)c2)c1,0.6,-8.9,3.0,51.8*,4.8,9.7,13.7,-2.1
O=C1CCCN1CC(=O)N1CCCC(N2CCN(c3cccc(Cl)c3)CC2)C1 (stereo not drawn),-3.4,-11.6,3.9,-21.1,0.5,1.6,x,x
CCCN(CC(=O)Nc1ccccc1C)C(=O)Cc1coc2cc(C)ccc12,-11.7,-17.7,14.2,-17.4,0.0,12.6,x,x
Cc1c(NC(=O)c2cccc(-c3cc4ccccc4oc3=O)c2)cccc1-c1nc2ncccc2o1,-0.5,-19.4,66.5,31.6,1.5,16.5,23.6,-15.9
CC1=C(C(=O)N2CCOCC2)CC(CC(=O)NC2CCCCC2)C(=O)N1Cc1ccccc1 (stereo not drawn),0.1,x,x,x,-0.1,0.3,x,x
Cc1nn(C)c(C(=O)Nc2ccc(Cl)c([N+](=O)[O-])c2)c1Cl,-9.2,2.6,5.4,36.2,0.4,20.2,2.1,0.2
SMILES,CHO-K1 Ca antag,CHO parental Ca,OX1R antag-1,OX1R antag-2,CHO-K1 Ca ag,CHO-K1 Ca PAM,OX1R Ca confirm,CHO Ca triplic
CCOc1ccc(S(=O)(=O)NCCCn2ccnc2)cc1,-2.4,10.3,11.6,-2.3,0.7,2.1,x,x
COc1ccc(CCNc2c(C)c(C)nc3ncnn23)cc1,7.8,16.5,11.0,44.8*,14.3,-13.2,24.5,76.9*
CCC(NC(=O)c1cc(COc2cc(C)c(Cl)c(C)c2)on1)c1ccncc1 (stereo not drawn),2.9,16.6,17.5,42.3*,16.6*,1.9,27.2,7.3
CCOc1cc2c(cc1/C=C/c1noc(C)c1[N+](=O)[O-])OC(C)C2 (stereo not drawn),-4.3,18.3,20.6,25.7,6.7,19.4,50.9*,44.0*
Cc1ccc(/C=C2\Sc3ccccc3C2=O)s1,-1.2,-21.8,12.9,29.8,0.3,4.8,33.6*,-1.3
C=CCn1c(SCC(=O)Nc2sccc2C(N)=O)nc2sc(C)c(C)c2c1=O,2.8,-14.3,19.6,43.3,2.3,-14.8,-0.9,-14.6
CC(C)(C)c1cc(C(=O)CCN2CCOCC2)cc(C(C)(C)C)c1O,10.0,21.8,1.8,36.8,2.6,18.1,-3.4,-18.7
Oc1c(C=Nc2ccccc2)sc(=S)n1Cc1ccccc1,-2.6,-4.0,40.4,-14.8,0.3,-0.1,x,x
Cc1ccc(N=Cc2sc(O)c3ccccc23)cc1,6.9,7.9,30.7,35.0,1.4,-2.6,24.0,19.3
COc1ccc(C(=O)NCCCn2nc(C)cc2C)cc1S(=O)(=O)N1CCOCC1,-2.1,x,x,x,0.3,12.1,x,x
CCCCc1nnc(SCC(=O)Nc2nccs2)n1C,-9.7,7.8,5.6,-14.0,2.1,15.8,x,x
O=C(Nc1ccccc1Cl)c1ccc2c(=O)n3c(nc2c1)CCC3,-21.4,2.7,5.1,-12.5,1.3,15.8,x,x
Cc1cc(C)c(C)c(S(=O)(=O)NCc2cccnc2)c1C,-33.2,-3.3,9.9,-8.0,3.6,12.4,x,x
CCSc1nnc(NC(=O)CCNC(=O)c2ccccc2Cl)s1,11.3,-18.6,2.7,-2.8,0.2,3.6,x,x
Cc1ccc(C(=O)OCn2ncc(Cl)c(Cl)c2=O)cc1,14.1,20.8,14.8,30.2,-0.4,-4.3,73.0*,19.9
